Laboratory results published in ChEMBL document CHEMBL1127752, “Synthesis and antitumor activity of novel mitomycin derivatives containing functional groups at the C-6-methyl position” (J Med Chem, 1994).

Key:
[1] = tested on: Mus musculus; assay: In vivo antitumor activity against lymphatic leukemia P388 cells resistant to mitomycin C (MMC) was measured as maximal increase in life span of the treated mice at optimal dose of 6.0 mg/kg; format: functional
[2] = tested on: HeLa; assay: In vitro anticellular activity tested against HeLa S3 cells; format: functional, cell-based; settings: Homo sapiens
In short: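 HeLa S3 cells seeded on day 0, then exposed to drug for 1 h on day 1; anticellular activity determined by a previously described method.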

[3] = tested on: CCRF S-180; assay: Optimal dose towards sarcoma 180 cells, inoculated subcutaneously to the axillary region of ddY mice; format: functional, Mus musculus
In short: (§1)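 Sarcoma 180 cells implanted sc in the axillary region of ddY mice on day 0; compounds given iv on day 1. Tumor volume compared treated versus control (T/C). 50% growth-inhibitory dose calculated from the dose-response curve; optimal dose also recorded.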

[4] = tested on: CCRF S-180; assay: Tumor volume of sarcoma 180 cells which were inoculated […] to the axillary region of ddY mice, after treatment; format: functional, Mus musculus
[5] = tested on: Mus musculus; assay: In vivo antitumor activity against lymphatic leukemia P388 cells sensitive to mitomycin C (MMC) was measured as maximal increase in life span of the treated mice at optimal dose of 3.1 mg/kg; format: functional
[6] = tested on: Mus musculus; assay: The in vivo antitumor activity against lymphatic leukemia P388 cells resistant to mitomycin C (MMC) in mice was measured as maximal increase in life span of the treated mice at optimal dose of 3.1 mg/kg; format: functional
[7] = tested on: Mus musculus; assay: Effective dose that gave 50% inhibition of tumor growth was calculated towards sarcoma 180 cells which were inoculated subcutaneously to the axillary region of ddY mice; format: functional; settings: Mus musculus, 180, sc; in short: as §1
[8] = tested on: Mus musculus; assay: In vivo antitumor activity against lymphatic leukemia P388 cells resistant to mitomycin C (MMC) was measured as maximal increase in life span of the treated mice at optimal dose of 9.0 mg/kg; format: functional
[9] = tested on: Mus musculus; assay: In vivo antitumor activity against lymphatic leukemia P388 cells resistant to mitomycin C (MMC) was measured as maximal increase in life span of the treated mice at optimal dose of 25 mg/kg; format: functional
[10] = tested on: Mus musculus; assay: In vivo antitumor activity against lymphatic leukemia P388 cells sensitive to mitomycin C (MMC) was measured as maximal increase in life span of the treated mice at optimal dose of 25 mg/kg; format: functional
[11] = tested on: Mus musculus; assay: Effective dose that gave 50% inhibition of tumor growth was calculated towards sarcoma 180 cells which were inoculated subcutaneously to the axillary region of ddY mice; 1.9-3.7; format: functional; settings: Mus musculus, 180, sc
[12] = tested on: Mus musculus; assay: Tumor volume was calculated against sarcoma 180 cells which were inoculated subcutaneously to the axillary region of ddY mice; 0.28-0.46
[13] = tested on: HeLa; assay: In vitro anticellular activity against HeLa S3 cells; 0.59-1.1; format: functional, cell-based; settings: Homo sapiens
[14] = tested on: HeLa; assay: In vitro anticellular activity against HeLa S3 cells; 0.82-1.4; format: functional, cell-based; settings: Homo sapiens
[15] = tested on: Mus musculus; assay: Optimal dose was calculated towards sarcoma 180 cells which were inoculated subcutaneously to the axillary region of ddY mice; 4.0-6.0; format: functional
[16] = tested on: Mus musculus; assay: In vivo antitumor activity against lymphatic leukemia P388 cells resistant to mitomycin C (MMC) was measured as maximal increase in life span of the treated mice at optimal dose of 1.0-4.0 mg/kg; format: functional
[17] = tested on: Mus musculus; assay: In vivo antitumor activity against lymphatic leukemia P388 cells sensitive to mitomycin C (MMC) was measured as maximal increase in life span of the treated mice at optimal dose of 1.0-6.0 mg/kg; 38-84; format: functional

## C=CCSCC1=C(N)C(=O)C2=C(C1=O)N1C[C@@H]3N[C@@H]3[C@]1(OC)[C@@H]2COC(N)=O
[1]
  ILS at 6 mg/kg: 33%
[2]
  IC50: 2300 nM
[3]
  OD: 14 mg/kg
[4]
  T/C: 0.77 min

## CO[C@@]12[C@H](COC(N)=O)C3=C(C(=O)C(CSc4nccs4)=C(N)C3=O)N1C[C@@H]1N[C@@H]12
[5]
  ILS at 3.1 mg/kg: 49%
[6]
  ILS at 3.1 mg/kg: 26%
[7]
  ED50: 8.9 mg/kg
[2]
  IC50: 1400 nM
[3]
  OD: 13 mg/kg

## CO[C@@]12[C@H](COC(N)=O)C3=C(C(=O)C(CSc4nncn4C)=C(N)C3=O)N1C[C@@H]1N[C@@H]12
[8]
  ILS at 9 mg/kg: > 71%
[7]
  ED50: 39 mg/kg
[2]
  IC50: 2500 nM
[3]
  OD: 46 mg/kg

## CO[C@@]12[C@H](COC(N)=O)C3=C(C(=O)C(COC(C)C)=C(N)C3=O)N1C[C@@H]1N[C@@H]12
[7]
  ED50: 15 mg/kg
[2]
  IC50: 2500 nM
[3]
  OD: 50 mg/kg
[9]
  ILS at 25 mg/kg: > 97%
[10]
  ILS at 25 mg/kg: 55%

## CO[C@@]12[C@H](COC(N)=O)C3=C(C(=O)C(C)=C(N)C3=O)N1C[C@@H]1N[C@@H]12 [MITOMYCIN]
[11]
  ED50: 3.7 mg/kg
[12]
  T/C: 0.46
[13]
  IC50: 1100 nM
[14]
  IC50: 1400 nM
[15]
  OD: 6 mg/kg
[16]
  ILS: 23%
[17]
  ILS: 84%
